Activity calls are given as the source filed them. The rule behind the calls is not given here.

Data set [1] addresses T1, Fatty-acid amide hydrolase 1 (Homo sapiens) (UniProt O00519).
T1 sequence (whole entry): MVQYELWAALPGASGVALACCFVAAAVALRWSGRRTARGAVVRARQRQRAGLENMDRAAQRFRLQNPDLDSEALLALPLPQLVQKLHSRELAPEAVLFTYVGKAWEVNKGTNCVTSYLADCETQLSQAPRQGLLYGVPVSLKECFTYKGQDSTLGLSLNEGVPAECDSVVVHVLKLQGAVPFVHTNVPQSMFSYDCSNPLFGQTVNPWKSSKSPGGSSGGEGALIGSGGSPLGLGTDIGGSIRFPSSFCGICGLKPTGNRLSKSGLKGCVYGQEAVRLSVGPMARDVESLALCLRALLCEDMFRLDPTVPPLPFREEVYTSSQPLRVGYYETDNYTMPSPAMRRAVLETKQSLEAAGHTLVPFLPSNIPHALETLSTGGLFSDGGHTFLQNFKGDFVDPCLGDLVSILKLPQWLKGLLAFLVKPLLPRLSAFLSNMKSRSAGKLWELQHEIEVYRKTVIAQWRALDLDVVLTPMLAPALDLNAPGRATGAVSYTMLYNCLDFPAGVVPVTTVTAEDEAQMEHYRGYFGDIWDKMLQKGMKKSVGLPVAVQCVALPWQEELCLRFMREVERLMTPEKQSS
In words: Irreversible binding affinity to FAAH (unknown origin) assessed as lack of enzymatic activity at 120 nM at 4 degC after 24 hrs by dialysis assay. The method in brief: (§1)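 Enzyme with inhibitor was dialysed for 24 h (overnight), in parallel at 4 °C and at room temperature. FAAH activity was measured before and after dialysis and expressed as % activity of vehicle control. Lack of recovered activity after dialysis was read as irreversible binding. Reference inhibitors were a reversible binder and a slow-off substrate.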

In data set [2] the test system is Brain. Put plainly: Drug uptake in Sprague-Dawley rat brain at 20 mg/kg, po. The data set is classed as ADME, organism-based. Also on record: dose 20 mg/kg, route oral. The note with it: in vivo. The method in brief:
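Single 20 mg/kg oral dose in water, n=3 rats; brain and plasma compound levels (µM) measured over 0–4 h post-dose.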

Data set [3] concerns the target T2, Fatty-acid amide hydrolase 1 (Homo sapiens, UniProt O00519).
T2 sequence (O00519 whole entry): T1 sequence (whole entry)
Put plainly: Inhibition of human FAAH after 60 mins. The method in brief: (§2)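 Enzyme preincubated with compound for 60 min before activity read-out; values n ≥ 3 ± SEM.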

Data set [4] concerns Rattus norvegicus. In words: Ex vivo inhibition of FAAH in Sprague-Dawley rat assessed as increase in PEA level at 20 mg/kg, po after 4 hrs relative to control; values are per cent of control.
Data set [5] concerns Rattus norvegicus. Put plainly: Ex vivo inhibition of FAAH in Sprague-Dawley rat assessed as increase in AEA level at 20 mg/kg, po after 4 hrs relative to control; values are per cent of control.
Data set [6] has as its target T1, Fatty-acid amide hydrolase 1 (Homo sapiens). In words: Irreversible binding affinity to FAAH (unknown origin) assessed as lack of enzymatic activity at 100 nM at 4 degC after 24 hrs by dialysis assay. The essentials:
as §1

The test system of data set [7] is Rattus norvegicus. In words: Ex vivo inhibition of FAAH in Sprague-Dawley rat assessed as residual activity at 20 mg/kg, po after 0.5 to 4 hrs. The data set is classed as functional. The essentials:
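Oral 20 mg/kg in water, n=3 rats; brains taken at 30 min, 1 h and 4 h post-dose and ex vivo FAAH activity expressed as % of vehicle control; AEA, OEA and PEA levels measured at 4 h versus controls.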

In data set [8] the test system is Rattus norvegicus. Put plainly: Ex vivo inhibition of FAAH in Sprague-Dawley rat assessed as increase in OEA level at 20 mg/kg, po after 4 hrs relative to control; values are per cent of control.
In data set [9] the test system is Rattus norvegicus. Put plainly: Analgesic activity in rat Chung model of neuropathic pain at 20 mg/kg, po. The format is functional, organism-based. Also on record: dose 20 mg/kg. The essentials: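 Rats dosed orally at 20 mg/kg in water (vehicle water, 2 mL/kg); n=6 per group; positive control dosed p.o. at 60 mg/kg (n=3); significance assessed overall at p < 0.05.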

Data set [10] has as its target T1, Fatty-acid amide hydrolase 1 (Homo sapiens). Put plainly: Irreversible binding affinity to FAAH (unknown origin) assessed as lack of enzymatic activity at 100 nM at room temperature after 24 hrs by dialysis assay. The method in brief: as §1
Data set [11] has as its target T3, Fatty-acid amide hydrolase 1 (Rattus norvegicus, UniProt P97612).
T3 sequence (P97612 whole entry): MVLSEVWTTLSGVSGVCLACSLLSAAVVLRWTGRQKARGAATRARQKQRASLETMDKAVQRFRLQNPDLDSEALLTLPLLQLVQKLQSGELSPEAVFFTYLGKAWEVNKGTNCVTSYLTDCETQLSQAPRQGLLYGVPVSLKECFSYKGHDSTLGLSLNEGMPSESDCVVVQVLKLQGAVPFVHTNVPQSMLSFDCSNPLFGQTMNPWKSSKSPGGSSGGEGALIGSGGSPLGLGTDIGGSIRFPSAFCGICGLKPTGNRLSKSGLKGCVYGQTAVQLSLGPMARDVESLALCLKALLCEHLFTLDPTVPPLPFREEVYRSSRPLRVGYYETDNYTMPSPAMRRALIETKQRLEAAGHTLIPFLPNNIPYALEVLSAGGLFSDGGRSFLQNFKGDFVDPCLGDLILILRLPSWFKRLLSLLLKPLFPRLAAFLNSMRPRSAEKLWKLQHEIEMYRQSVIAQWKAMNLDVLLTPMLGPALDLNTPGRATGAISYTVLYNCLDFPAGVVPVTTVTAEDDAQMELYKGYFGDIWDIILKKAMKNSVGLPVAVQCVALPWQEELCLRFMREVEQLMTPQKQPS
In words: Inhibition of rat FAAH after 60 mins. The essentials: as §2

The target in data set [12] is T1, Fatty-acid amide hydrolase 1 (Homo sapiens). In words: Irreversible binding affinity to FAAH (unknown origin) assessed as lack of enzymatic activity at 120 nM at room temperature after 24 hrs by dialysis assay. The essentials: as §1

Broadly, the IC50 is the concentration needed to halve the response being measured. A low value points to greater potency. Consider `O=C(Nc1cnccc1Cl)N1CC2(CCN(Cc3cccc(Oc4ccc(Cl)cc4)c3)CC2)C1`, for which the result in data set [1], in data set [6], in data set [9], in data set [10] and in data set [12] was Active. For the same compound, in data set [2], the Drug uptake result is listed as “Active”. The IC50 came to 8 nM in [3] and 9 nM in data set [11]. Further, the results for the level, % of control at 20 mg/kg in data set [4], in data set [5] and in data set [8] were 700%, 150% and 500%, respectively. The Activity in data set [7] is given as under 10%.

The record behind these values is ChEMBL document CHEMBL3112557, “Heteroarylureas with spirocyclic diamine cores as inhibitors of fatty acid amide hydrolase” (Bioorg Med Chem Lett, 2014).
